Rows were chosen to be rich in hits. Some 3.5% of all compounds tested hit in one or more screens of this group.
RGS4 inh: inhibitors of human RGS4. HEK293 M3R/RGS4 inducible, Fluo-4 calcium flux; stronger effect = higher value; triggered by carbachol at its EC20. B-score at 10 µM. actives 0.45% (n = 310,000). AID 463165;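 active = B-score, a plate-corrected calcium signal, over three deviations above library mean, with baseline fluorescence within five deviations of library mean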;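 note: RGS4 expression induced by doxycycline in cells with stable M3 receptor; B-score is computed from the integrated fluorescence ratio over baseline after carbachol; higher B-score means a larger calcium signal and so more RGS4 inhibition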
Target sequence (P49798 whole entry, looked up): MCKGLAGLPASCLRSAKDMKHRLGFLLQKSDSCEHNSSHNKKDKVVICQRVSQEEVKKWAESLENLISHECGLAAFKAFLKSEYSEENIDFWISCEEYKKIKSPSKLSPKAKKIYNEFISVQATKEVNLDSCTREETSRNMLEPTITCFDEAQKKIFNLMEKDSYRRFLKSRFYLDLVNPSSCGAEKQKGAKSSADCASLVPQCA
MrgX1 antagonist: blocks BAM8-22 activation of human MrgX1 receptor. actives 1.3% (n = 310,000). B-score at 10 µM. Q96LB2. MRGX1-HEK293 calcium flux, Fluo-4, BAM8-22 antagonism; stronger effect = lower value;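 active = calcium-response B-score plate-corrected more than 3 library SD below zero, starting fluorescence within 5 deviations, no agonist response on first addition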;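 note: peak minus trough fluorescence over baseline after final BAM8-22 challenge near maximal dose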
Target sequence (Q96LB2 whole entry, looked up): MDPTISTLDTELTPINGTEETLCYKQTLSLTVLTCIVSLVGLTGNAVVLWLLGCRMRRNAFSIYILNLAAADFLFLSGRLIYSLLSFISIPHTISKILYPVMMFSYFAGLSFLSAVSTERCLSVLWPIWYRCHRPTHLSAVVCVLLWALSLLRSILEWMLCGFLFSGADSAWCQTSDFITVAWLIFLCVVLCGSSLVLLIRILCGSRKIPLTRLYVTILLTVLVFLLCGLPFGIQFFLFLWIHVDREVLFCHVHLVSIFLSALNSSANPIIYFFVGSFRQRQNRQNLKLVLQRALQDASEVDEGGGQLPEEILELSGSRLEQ
MrgX1 allo act: allosterically activates human MrgX1 receptor signaling | AID 588675 | MrgX1-HEK293, Fluo-4 calcium flux, FDSS; stronger effect = higher value | actives 0.63% (n = 310,000) | B-score at 10 µM;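 active = plate-corrected calcium response at least 3 library SD above typical, normal starting fluorescence, not activating the receptor alone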;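 note: compound read alongside a low EC10 to EC30 dose of BAM8-22 agonist; peak minus trough fluorescence over baseline measured at the second addition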
RGS4 pot: potentiators or activators of RGS4. actives 0.92% (n = 310,000). HEK293 M3R/inducible RGS4, carbachol calcium flux Fluo4; stronger effect = lower value. B-score at 10 µM. AID 463111;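 active = B-score of the integrated calcium signal more than 4 SD below the library mean, with starting fluorescence not abnormally high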;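 note: negative B-score means reduced calcium response which marks RGS4 activation or potentiation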
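Material: M3R-expressing HEK293 line, RGS4 induced by doxycycline | Schedule: Overnight RGS4 induction, 30 min dye load 37 °C, 20 min compound RT | Measured by: Fluo4 fluorescence kinetic imaging of calcium | Read-out: Integrated calcium ratio converted to B score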
MrgX1 agonist: agonists of human MrgX1 receptor; MrgX1-HEK293 cells, Fluo-4 calcium fluorescence, agonist mode; stronger effect = higher value; B-score at 10 µM; actives 0.44% (n = 310,000); AID 588627; Q96LB2;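 active = calcium response B-score plate-corrected fluorescence ratio at least 3 library SD, with starting fluorescence B-score inside 5 SD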
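Material: MrgX1-expressing HEK293 cells; input: 15,000 cells per well; doses: test compound given as first of three sequential additions; schedule: overnight plating before 1 h dye loading; technique: Fluo-4 NW calcium-flux fluorescence, kinetic read; evaluation: baseline-normalised fluorescence change ratio, B-scored; control set: plate-wise positive and negative controls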
Numbers stand for hits; 0 = inactive; - = no result given.

SMILES	RGS4 inh	MrgX1 antagonist	MrgX1 allo act	RGS4 pot	MrgX1 agonist
CCc1ccc(C2C(C#N)=C(N)SC(N)=C2C#N)cc1	0	-5.3	0	0	0
C#CCOCCOCCOCCNc1nc(N2CCN(C(=O)CCCCCCCCCCNC(=O)Cn3cc(CCCCCN)nn3)CC2)nc(N2CCN(C(=O)CCCCCCCCCCNC(=O)[C@H](CO)n3cc(CCCCCN)nn3)CC2)n1	-	0	0	-	0
CC(C)C(=O)Nc1ccc(-c2nnc(-c3ccccc3)o2)cc1	0	0	0	0	0
CCCCCCc1cc2cc(C(=O)OCC)c(=O)oc2cc1O	0	-7.3	0	0	0
O=C(O)c1ccccc1C(=O)NC1CCCCNC1=O (stereo not drawn)	0	0	0	0	0
CCc1ccc(NC(=O)N2CCN(C(=O)C3CCCO3)CC2)cc1 (stereo not drawn)	0	0	0	0	0
COC(=O)c1ccc(NC(=O)c2cccc(C)c2[N+](=O)[O-])cc1	0	-6.3	0	0	0
CCOc1ccc(C(=O)NCC(c2cccs2)N(C)C)cc1OCC (stereo not drawn)	0	0	0	0	0
CCC(CO)NCc1ccc(OCC(O)c2ccccc2)c(OC)c1 (stereo not drawn)	0	0	0	0	0
Cc1onc(-c2c(F)cccc2Cl)c1C(=O)NCc1ccc2c(c1)OCO2	0	0	0	-7.37	0
Cc1ccc(C(=O)NN2C(=O)/C(=C/c3cn(C)c4ccccc34)SC2=S)cc1	-	-4.77	0	-	0
N#C/C(=C\c1ccccn1)c1nc2ccccc2s1	0	-7.2	0	0	0
O=C(Nc1cccc(Cl)c1)C1C2CCC3C(CCC21)C3(Cl)Cl (stereo not drawn)	0	0	0	-7.49	0
COc1ccc(-c2noc(CCC(=O)N3CCC(C)CC3)n2)cc1	0	0	0	0	0
Cc1cc(C)cc(-n2c(C)cc(/C=N/NC(=O)c3ccncc3)c2C)c1	0	0	0	0	0
O=C(c1ccco1)N1N=C(c2cccs2)CC1c1cc([N+](=O)[O-])ccc1O (stereo not drawn)	0	0	7.11	0	0
CCN(CC)CCN1C(=O)/C(=C\c2ccc(Cl)c([N+](=O)[O-])c2)SC1=Nc1ccc(OC)cc1	26.7	0	0	0	0
O=C(c1ccc(COc2ccccc2Br)o1)N1N=C(C(F)F)CC1(O)C(F)F (stereo not drawn)	0	0	0	0	0
Cc1cc(NC(=O)CSc2ccc(-c3ccc(F)cc3)nn2)no1	0	0	0	0	0
Cc1c(N=Cc2c(O)n(C)c(=O)c3ccccc23)c(=O)n(-c2ccccc2)n1C	0	0	0	-7.2	0
O=C(CSCc1cnn(-c2ccccc2)c1-n1cccc1)NCc1ccc2c(c1)OCO2	0	-	-	-7.31	-
Cc1ccc(OCCn2ccnc2)c([N+](=O)[O-])c1	0	0	11	0	0
COCCSc1ccccc1C(=O)NCc1ccco1	0	0	0	0	0
O=C(O)CN(Cc1ccccc1)S(=O)(=O)c1ccc(F)cc1	0	0	0	0	0
CC(=O)NN1C(=O)/C(=C/c2ccc(Br)o2)SC1=S	0	0	7.1	0	0
SMILES	RGS4 inh	MrgX1 antagonist	MrgX1 allo act	RGS4 pot	MrgX1 agonist
CCCCCCNC(=O)CCc1nc2cccnc2n1Cc1ccc(OC)cc1	0	0	0	0	0
CC(=O)Nc1ccc(-c2cc(NC(C)=O)n(-c3ccccc3)n2)cc1	0	0	0	0	0
O=C(Nc1ccc(Oc2ccccc2)cc1)C1CCN(c2c3c(nc4ncnn24)CCC3)CC1	0	0	0	-11.8	0
O=C(Cn1cc([N+](=O)[O-])cn1)N1N=C(C(F)F)CC1(O)C(F)F (stereo not drawn)	0	0	0	0	0
Cc1cc(NC(=O)c2c([N+](=O)[O-])c(C)nn2C)no1	0	-5	0	0	0
COc1ccc(S(=O)(=O)N2CCc3ccccc32)cc1C(=O)OCC(=O)c1c(N)n(C)c(=O)n(C)c1=O	0	0	0	-9.62	0
CCCc1nc2c(s1)CCc1onc(-c3ccc(Cl)cc3)c1-2	0	0	0	0	0
COc1cc2c(cc1OC)C1C(C(=O)Nc3ccccc3N3CCN(C)CC3)c3ccccc3C(=O)N1CC2 (stereo not drawn)	0	0	0	0	0
COc1cc2ccccc2cc1C(=O)Nc1ccccc1N1CCCC1	0	0	0	-7.3	0
CC(C)(C)c1ccc(OCCCNC2CCCC2)cc1	0	0	0	-7.4	0
COc1ccc2c(Cl)c(C(=O)N/N=C3\CCCC(=O)C3)sc2c1	0	-7.4	0	0	0
S=C(NCCc1ccccc1)N/N=C/C1CCCCC1	0	0	9.1	0	0
CCN(CC)CCNC(=O)c1ccc(NC(=O)Nc2cccc3ccccc23)cc1	0	0	0	0	0
Cc1ccc(CCNC(=O)c2sc3nc4n(c(=O)c3c2C)CCC4)cc1	0	0	0	0	0
COc1ccc2c(c1)OC[C@H]1[C@H]2N2C(=O)c3cc(OC)c(OC)cc3NC(=O)[C@@]2(C)[C@H]1c1ccccc1	-	0	0	-	0
Cc1c(N=C(N)/N=C(\N)Nc2ccccc2)c(=O)n(-c2ccccc2)n1C	0	-4.6	0	0	0
CCCc1nnc(NC(=O)C(=O)NCCN(CC)CC)s1	0	-	-	-7.34	-
COc1cccc(/C=C/C(=O)OCC(=O)Nc2ccc(Cl)cn2)c1	0	0	0	0	0
COc1ccc(Cl)cc1NC(=O)CN(C)C(=O)Cc1ccc2c(c1)CCC2	0	0	0	0	0
O=C(NCCN1C(=O)S/C(=C\c2ccc(OC(F)F)cc2)C1=O)[C@@H]1CCCN1C(=O)c1cccs1	0	0	8.2	0	0
